≈ marks a conversion by molar mass, not a printed value. Calls of active or inactive are those of the source. The calls are words filed in the database; no cut-off is given here.
Tests used:
[1] = tested on: Escherichia coli; experiment: Inhibition of Escherichia coli DNA polymerase 3 beta assessed as inhibition of M13 ssDNA replication at 250 uM after 60 mins by agarose gel electrophoresis-UV transilluminator analysis in presence of polymerase 3 alpha and reconstituted clamp loader complex gamm3-delta-delta'
Method in brief: (§1)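 Reconstituted replication of 3 nM RNA-primed M13 ssDNA in 20 mM Tris-HCl pH 7.6, 10 mM MgCl2, 0.8 mM ATP, 8.4 mM DTT, 0.6 mM each dNTP, 120 mM NaCl, with 211 nM Pol III α, 700 nM SSB tetramer, 210 nM β dimer, 42 nM γ3δδ′. Compounds added at 0 °C, final 3.4% DMSO. Run 60 min at 30 °C, quenched with EDTA/SDS, products resolved on 0.7% agarose, SYBR Gold stained, viewed by UV.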

[2] = Inhibition of Escherichia coli DNA polymerase 3 beta assessed as inhibition of 5-carboxyfluorescein-QLDLF binding by fluorescence polarization-based competition assay
Method in brief: (§2)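 Competition fluorescence polarization with E. coli sliding clamp and tracer 5-carboxyfluorescein-QLDLF (Kd 70 nM). Inhibition of tracer binding plotted against inhibitor concentration. IC50 converted to Ki using the Kenakin correction for ligand depletion.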

[3] = tested on: Acinetobacter baylyi; experiment: Antibacterial activity against Acinetobacter baylyi ADP1 after 24 hrs by broth microdilution method; format: functional; details: ADP1, 24 h
Method in brief: (§3)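 CLSI broth microdilution in cation-adjusted Mueller Hinton II broth. Overnight cultures diluted to 5 × 10⁴ CFU/mL. Compounds from 100 mM DMSO stocks, serially 2-fold diluted. OD read at 595 nm before and after 24 h at 37 °C. MIC taken as lowest concentration with background-subtracted OD <0.1. Controls: medium blank, DMSO vehicle, antibiotic.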

[4] = tested on: Bacillus subtilis; experiment: Antibacterial activity against Bacillus subtilis SU5 after 24 hrs by broth microdilution method; format: functional; details: SU5, 24 h; method in brief: as §3
[5] = tested on: Staphylococcus aureus; experiment: Antibacterial activity against Staphylococcus aureus NCTC 8325 after 24 hrs by broth microdilution method; format: functional; details: NCTC 8325, 24 h; method in brief: as §3
[6] = tested on: Escherichia coli; experiment: Antibacterial activity against Escherichia coli DH5[alpha] after 24 hrs by broth microdilution method; format: functional; method in brief: as §3
[7] = Distribution coefficient, log D of the compound at pH 7.2; format: physicochemical; details: octanol/water
[8] = tested on: Escherichia coli; experiment: Inhibition of Escherichia coli DNA polymerase 3 beta assessed as inhibition of M13 ssDNA replication at 500 to 1000 uM after 60 mins by agarose gel electrophoresis-UV transilluminator analysis in presence of polymerase 3 alpha and reconstituted clamp loader complex gamm3-delta-delta'; method in brief: as §1
[9] = tested on: Escherichia coli; experiment: Inhibition of Escherichia coli DNA polymerase 3 beta assessed as inhibition of 5-carboxyfluorescein-QLDLF binding at <1 mM by fluorescence polarization-based competition assay; method in brief: as §2

O=C(O)[C@@H]1CCCc2c1[nH]c1ccc(Cl)cc21
inhibition [1]: Active | IC50 [2]: 115 µM | Ki [2]: 64 µM | MIC [3]: 313 µM (≈ 78.2 µg/mL) | MIC [4]: 156 µM (≈ 39 µg/mL) | MIC [5]: 156 µM (≈ 39 µg/mL) | MIC [6]: 313 µM (≈ 78.2 µg/mL) | logD ([7]; read-out: logD): 0.36

CCOC(=O)[C@@H]1CCCc2c1[nH]c1ccc(Cl)cc21
IC50 [2]: 899 µM | Ki [2]: 499 µM | MIC [3]: 156 µM (≈ 43.3 µg/mL) | MIC [4]: 78 µM (≈ 21.7 µg/mL) | MIC [5]: 78 µM (≈ 21.7 µg/mL) | MIC [6]: 78 µM (≈ 21.7 µg/mL) | logD ([7]; read-out: logD): 4.44

COC(=O)[C@@H]1CCCc2c1[nH]c1ccc(Cl)cc21
IC50 [2]: > 1000 µM | MIC [3]: 78 µM (≈ 20.6 µg/mL) | MIC [4]: 78 µM (≈ 20.6 µg/mL) | MIC [5]: 156 µM (≈ 41.1 µg/mL) | MIC [6]: 156 µM (≈ 41.1 µg/mL)

O=C(O)c1ccc(-c2ccc(F)cc2)cc1
inhibition [8]: Active | IC50 [2]: 504 µM | Ki [2]: 280 µM | MIC [3]: 5000 µM (≈ 1080 µg/mL) | MIC [4]: 2500 µM (≈ 541 µg/mL) | MIC [5]: 5000 µM (≈ 1080 µg/mL) | MIC [6]: 2500 µM (≈ 541 µg/mL) | logD ([7]; read-out: logD): -3.17

O=C(O)c1cc2[nH]c3c(c2cc1Cl)CCCC3
inhibition [8]: Active | IC50 [2]: 389 µM | Ki [2]: 216 µM | MIC [3]: 5000 µM (≈ 1250 µg/mL) | MIC [4]: 2500 µM (≈ 624 µg/mL) | MIC [5]: 2500 µM (≈ 624 µg/mL) | MIC [6]: 2500 µM (≈ 624 µg/mL) | logD ([7]; read-out: logD): -0.48

O=C1Nc2ccc(Cl)cc2C1=O
inhibition [9]: inactive

Clc1ccc2c(c1)c1ccccc1n2CC1CO1 (centres undefined)
inhibition [8]: Active | IC50 [2]: 358 µM | Ki [2]: 199 µM | logD [7]: 4.93

O=[N+]([O-])c1ccc2cn[nH]c2c1
inhibition [9]: inactive

NC(=O)c1ccc(F)c(F)c1
inhibition [9]: inactive

O=[N+]([O-])c1ccc2[nH]ccc2c1
inhibition [9]: inactive

Reference: ChEMBL document CHEMBL3232766, “Discovery of lead compounds targeting the bacterial sliding clamp using a fragment-based approach” (J Med Chem, 2014)
